Experiments:
Assay type in all cases: functional
[1] = Growth inhibition of human HCC2998 cells assessed as cell growth at 10^-4 M incubated for 48 hrs by sulforhodamine B assay; details: HCC 2998, 48 h, read-out: Activity
[2] = Growth inhibition of human OVCAR8 cells incubated for 48 hrs by sulforhodamine B assay; details: OVCAR-8, 48 h
Procedure, shortened: (§1)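 Cells were plated at 5,000–40,000 per well according to doubling time and preincubated 24 h at 37 °C in 5% CO2; time-zero plates were then TCA-fixed. Five concentrations (10-fold or ½-log dilutions, DMSO stock) were incubated 48 h. Cells were TCA-fixed, stained with 0.4% SRB and read at 515 nm. GI50 was taken where [(Ti−Tz)/(C−Tz)]×100 = 50.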

CCRF-CEM = test: Growth inhibition of human CCRF-CEM cells assessed as cell growth at 10^-5 M incubated for 48 hrs by sulforhodamine B assay; details: read-out: Activity
Procedure, shortened: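 Leukemia line in the five-dose format: five concentrations from 10-fold or ½-log serial dilutions. Plated at 5,000–40,000 cells per well, preincubated 24 h, then compound added for 48 h at 37 °C, 5% CO₂. Sulforhodamine B absorbance read at 515 nm. Growth is computed against time-zero (Tz) and control (C) readings; GI₅₀ is where [(Ti−Tz)/(C−Tz)]×100 = 50.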

[3] = Growth inhibition of human RPMI8226 cells assessed as cell growth at 10 uM incubated for 48 hrs by sulforhodamine B assay; details: RPMI-8226, 48 h, read-out: Activity
NCI-H226 = test: Growth inhibition of human NCI-H226 cells incubated for 48 hrs by sulforhodamine B assay; details: NCI-H226, 48 h; procedure, shortened: as §1
[4] = Growth inhibition of human OVCAR8 cells assessed as cell growth at 10^-7 M incubated for 48 hrs by sulforhodamine B assay; details: OVCAR-8, 48 h, read-out: Activity
MDA-MB-231 = test: Growth inhibition of human MDA-MB-231 cells assessed as cell growth at 10^-8 M incubated for 48 hrs by sulforhodamine B assay; details: MDA-MB-231, 48 h, read-out: Activity
Malme-3M = test: Growth inhibition of human MALME-3M cells assessed as cell growth at 10^-8 M incubated for 48 hrs by sulforhodamine B assay; details: read-out: Activity
NCI-H322M = test: Growth inhibition of human NCI-H322M cells assessed as cell growth at 10 uM incubated for 48 hrs by sulforhodamine B assay; details: read-out: Activity
SR = test: Growth inhibition of human SR cells assessed as cell growth at 10^-4 M incubated for 48 hrs by sulforhodamine B assay; details: read-out: Activity
[5] = Growth inhibition of human HCT116 cells incubated for 48 hrs by sulforhodamine B assay; details: HCT-116, 48 h
Procedure, shortened: (§2)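 Cells seeded at 5,000–40,000/well according to doubling time and preincubated 24 h at 37 °C, 5% CO2. Time-zero plates were TCA-fixed. DMSO concentrate was diluted in medium with 50 µg/ml gentamicin to give five concentrations (10-fold or ½ log steps), then exposed 48 h. Cells were TCA-fixed, stained with 0.4% SRB and read at 515 nm. Percent growth was taken against time-zero and control; GI50, TGI and LC50 derived.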

[6] = Growth inhibition of human OVCAR4 cells assessed as cell growth at 10^-7 M incubated for 48 hrs by sulforhodamine B assay; details: OVCAR-4, 48 h, read-out: Activity
[7] = Growth inhibition of human HOP62 cells assessed as cell growth at 10 uM incubated for 48 hrs by sulforhodamine B assay; details: HOP-62, 48 h, read-out: Activity
[8] = Growth inhibition of human HL-60(TB) cells incubated for 48 hrs by sulforhodamine B assay; details: HL-60, 48 h
Procedure, shortened: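 Five-concentration, 48 h SRB screen (10-fold or ½-log dilutions from a 400× DMSO concentrate; 24 h preincubation at 37 °C, 5% CO₂; time-zero plate; A515). GI50 was solved from (Ti−Tz)/(C−Tz)×100 = 50. TGI was taken where Ti = Tz, and LC50 from (Ti−Tz)/[…].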

EKVX = test: Growth inhibition of human EKVX cells assessed as cell growth at 10^-6 M incubated for 48 hrs by sulforhodamine B assay; details: read-out: Activity; procedure, shortened: as §2
MDA-MB-435 = test: Growth inhibition of human MDA-MB-435 cells assessed as cell growth at 10^-7 M incubated for 48 hrs by sulforhodamine B assay; details: MDA-MB-435, 48 h, read-out: Activity
[9] = Growth inhibition of human PC3 cells assessed as cell growth at 10^-7 M incubated for 48 hrs by sulforhodamine B assay; details: PC-3, 48 h, read-out: Activity
SK-MEL-28 = test: Growth inhibition of human SK-MEL-28 cells assessed as cell growth at 10^-5 M incubated for 48 hrs by sulforhodamine B assay; details: SK-MEL-28, 48 h, read-out: Activity
[10] = Growth inhibition of human OVCAR4 cells assessed as cell growth at 10^-8 M incubated for 48 hrs by sulforhodamine B assay; details: OVCAR-4, 48 h, read-out: Activity
[11] = Growth inhibition of human DU145 cells assessed as cell growth at 10^-5 M incubated for 48 hrs by sulforhodamine B assay; details: DU-145, 48 h, read-out: Activity; procedure, shortened: as §2
NCI/ADR-RES [12] = test: Growth inhibition of human NCI/ADR-RES cells assessed as cell growth at 10 uM incubated for 48 hrs by sulforhodamine B assay; details: read-out: Activity
[13] = Growth inhibition of human DU145 cells assessed as cell growth at 10 uM incubated for 48 hrs by sulforhodamine B assay; details: DU-145, 48 h, read-out: Activity
Procedure, shortened: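 Primary screen at one dose (10 µM) across 60 human cancer cell lines. Readout was growth percent relative to untreated control and time-zero.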

HT-29 = test: Growth inhibition of human HT-29 cells assessed as cell growth at 10^-4 M incubated for 48 hrs by sulforhodamine B assay; details: HT-29, 48 h, read-out: Activity
T47D = test: Growth inhibition of human T47D cells assessed as cell growth at 10 uM incubated for 48 hrs by sulforhodamine B assay; details: read-out: Activity
NCI/ADR-RES [14] = test: Growth inhibition of human NCI/ADR-RES cells incubated for 48 hrs by sulforhodamine B assay; procedure, shortened: as §1
[15] = read-out: LC50 (the source's name)
[16] = read-out: pLC50 (the source's name) (converted)

In the case of `Clc1ccc(-c2nc(Nc3ccc(-c4nc5ccccc5[nH]4)cc3)nc(N3CCOCC3)n2)cc1`, the growth at 100 µM [1] was 2%, the GI50 ([2]; read-out: GI50) was 1.12 µM and the CC50 [2, 15] was 6.09 µM. The TGI ([2]; read-out: TGI) was 2.61 µM, the GI50 ([2]; read-out: pGI50 (converted)) was 1.12 µM and the CC50 [2, 16] was 6.03 µM. For the same compound, the TGI ([2]; read-out: pTGI (converted)) was 2.63 µM, the growth at 10 µM (CCRF-CEM) was -63% and the growth at 10 µM [3] was -73.4%. For the same compound, the GI50 (NCI-H226; read-out: GI50) was 2.11 µM, the TGI (NCI-H226; read-out: TGI) was 4.44 µM and the GI50 (NCI-H226; read-out: pGI50 (converted)) was 2.09 µM. The TGI (NCI-H226; read-out: pTGI (converted)) was 4.47 µM, the growth at 0.1 µM [4] was 103% and the growth at 0.01 µM (MDA-MB-231) was 93%. For the same compound, the growth at 0.01 µM (Malme-3M) was 96%, the growth at 10 µM (NCI-H322M) was -92.8% and the growth at 100 µM (SR) was 5%. The GI50 ([5]; read-out: GI50) was 0.177 µM, the TGI ([5]; read-out: TGI) was 0.346 µM and the GI50 ([5]; read-out: pGI50 (converted)) was 0.178 µM. The TGI ([5]; read-out: pTGI (converted)) was 0.347 µM, the growth at 0.1 µM [6] was 98% and the growth at 10 µM [7] was -73.9%. For the same compound, the GI50 ([8]; read-out: GI50) was 0.216 µM, the TGI ([8]; read-out: TGI) was 0.567 µM and the GI50 ([8]; read-out: pGI50 (converted)) was 0.214 µM. For the same compound, the TGI ([8]; read-out: pTGI (converted)) was 0.562 µM, the growth at 1 µM (EKVX) was 58% and the growth at 0.1 µM (MDA-MB-435) was 98%. For the same compound, the growth at 0.1 µM [9] was 101%, the growth at 10 µM (SK-MEL-28) was -81% and the growth at 0.01 µM [10] was 103%. It also gave a growth at 10 µM [11] of -93%, a growth at 10 µM (NCI/ADR-RES [12]) of -87.5% and a growth at 10 µM [13] of -94%. It also gave a growth at 100 µM (HT-29) of -42%, a growth at 10 µM (T47D) of -64.8% and a GI50 (NCI/ADR-RES [14]; read-out: GI50) of 0.631 µM. For the same compound, the TGI (NCI/ADR-RES [14]; read-out: TGI) was 2.19 µM, the GI50 (NCI/ADR-RES [14]; read-out: pGI50 (converted)) was 0.631 µM and the TGI (NCI/ADR-RES [14]; read-out: pTGI (converted)) was 2.19 µM.

Work on `c1ccc2[nH]c(-c3ccc(Nc4nc(N5CCCCC5)nc(N5CCOCC5)n4)cc3)nc2c1` yielded a GI50 ([2]; read-out: GI50) of 3.24 µM, a CC50 [2, 15] greater than 100 µM and a TGI ([2]; read-out: TGI) of 14.3 µM. For the same compound, the GI50 ([2]; read-out: pGI50 (converted)) was 3.24 µM, the CC50 [2, 16] was greater than 100 µM and the TGI ([2]; read-out: pTGI (converted)) was 14.1 µM. It also gave a growth at 10 µM (CCRF-CEM) of 3%, a growth at 10 µM [3] of 2.47% and a GI50 (NCI-H226; read-out: GI50) of 3.2 µM. It also gave a CC50 (NCI-H226; [15]) greater than 100 µM, a TGI (NCI-H226; read-out: TGI) of 17.7 µM and a GI50 (NCI-H226; read-out: pGI50 (converted)) of 3.16 µM. For the same compound, the CC50 (NCI-H226; [16]) was greater than 100 µM, the TGI (NCI-H226; read-out: pTGI (converted)) was 17.8 µM and the growth at 0.1 µM [4] was 96%. For the same compound, the growth at 0.01 µM (MDA-MB-231) was 99%, the growth at 0.01 µM (Malme-3M) was 86% and the growth at 10 µM (NCI-H322M) was 35%. It also gave a growth at 100 µM (SR) of -11%, a GI50 ([5]; read-out: GI50) of 1.91 µM and a CC50 [5, 15] of 7.88 µM. It also gave a TGI ([5]; read-out: TGI) of 3.87 µM, a GI50 ([5]; read-out: pGI50 (converted)) of 1.91 µM and a CC50 [5, 16] of 7.94 µM. It also gave a TGI ([5]; read-out: pTGI (converted)) of 3.89 µM, a growth at 0.1 µM [6] of 97% and a growth at 10 µM [7] of -45.2%. It also gave a GI50 ([8]; read-out: GI50) of 2.42 µM, an LC50 ([8]; read-out: LC50) greater than 100 µM and a TGI ([8]; read-out: TGI) of 5.8 µM. The GI50 ([8]; read-out: pGI50 (converted)) was 2.4 µM, the LC50 ([8]; read-out: pLC50 (converted)) was greater than 100 µM and the TGI ([8]; read-out: pTGI (converted)) was 5.75 µM. It also gave a growth at 1 µM (EKVX) of 84%, a growth at 0.1 µM (MDA-MB-435) of 95% and a growth at 0.1 µM [9] of 98%. For the same compound, the growth at 10 µM (SK-MEL-28) was -57%, the growth at 0.01 µM [10] was 101% and the growth at 10 µM [11] was 23%. It also gave a growth at 10 µM (NCI/ADR-RES [12]) of 45.6%, a growth at 10 µM [13] of 39% and a growth at 100 µM (HT-29) of -46%. It also gave a growth at 10 µM (T47D) of 23.4%, a GI50 (NCI/ADR-RES [14]; read-out: GI50) of 4.69 µM and a CC50 (NCI/ADR-RES [14]; [15]) greater than 100 µM. It also gave a TGI (NCI/ADR-RES [14]; read-out: TGI) of 55.2 µM, a GI50 (NCI/ADR-RES [14]; read-out: pGI50 (converted)) of 4.68 µM and a CC50 (NCI/ADR-RES [14]; [16]) greater than 100 µM. For the same compound, the TGI (NCI/ADR-RES [14]; read-out: pTGI (converted)) was 55 µM.

Source: ChEMBL document CHEMBL3808334, “Synthesis and in vitro evaluation of novel triazine analogues as anticancer agents and their interaction studies with bovine serum albumin” (Eur J Med Chem, 2016)
